Screening data (PubChem)
ADAM10 inh – human ADAM10 inhibitors, primary screen, biochemical, QFRET, HTS; AID 720582, 2013; 370,000 compounds, 0.62% hits; recombinant ADAM10, EDANS/DABCYL FRET peptide cleavage, 3 h; inhibition, % at 7 µM; Disintegrin and metalloproteinase domain-containing protein 10 (Homo sapiens), O14672;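 active = inhibition above a per-campaign cutoff equal to the mean of compounds falling between control-based bounds plus 3 SD, cut at about 20% in these data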
PLCg1 inh – PLC-gamma1 enzyme inhibitors, primary screen, biochemical, fluorescence, purified enzyme; fluorogenic substrate; inhibition, % at 12.2 µM; 370,000 compounds, 0.84% hits; in the data active = inhibition above about 9.5%
PLC-beta3 inh – human PLC-beta3 inhibitors, primary screen, biochemical, fluorescence; 1-phosphatidylinositol 4,5-bisphosphate phosphodiesterase beta-3 (Homo sapiens), Q01970; Purified PLC-beta3, fluorogenic substrate; inhibition, % at 12.2 µM; 370,000 compounds, 0.18% hits; AID 720704, 2013; in the data active = inhibition above about 11%
TbMetRS inhib – T. brucei MetRS inhibitors, primary screen, biochemical, luminescence; purified T. brucei MetRS, ATP depletion, Kinase-Glo luminescence; inhibition, % at 11.9 µM; 360,000 compounds, 0.4% hits; AID 624268, 2012;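 active = inhibition above a per-plate cutoff of the control wells' mean inhibition plus 3 SD, cut at about 5.5% in these data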
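Material – parasite MetRS enzyme · Medium – HEPES-MgCl2-KCl buffer plus DTT, spermine, BSA, pyrophosphatase · Reagent – ATP, methionine and E. coli bulk tRNA substrates · Times – 15 min enzyme-compound preincubation, 2 h reaction, 10 min detection, 25 °C · Measured by – luminescence of leftover ATP · Evaluation – percent inhibition relative to median high and low control wells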
ADAM17 inh – ADAM17 inhibitors, primary screen, biochemical, QFRET | AID 720648, 2013 | inhibition, % at 6.95 µM | 370,000 compounds, 0.83% hits | recombinant ADAM17, EDANS/DABCYL FRET peptide cleavage | Disintegrin and metalloproteinase domain-containing protein 17 (Homo sapiens), P78536;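 active = inhibition above the mean of compounds lying between control limits plus 3 SD, set per campaign, cut at about 8.5% in these data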
Target sequence (P78536 215-824 limits assumed): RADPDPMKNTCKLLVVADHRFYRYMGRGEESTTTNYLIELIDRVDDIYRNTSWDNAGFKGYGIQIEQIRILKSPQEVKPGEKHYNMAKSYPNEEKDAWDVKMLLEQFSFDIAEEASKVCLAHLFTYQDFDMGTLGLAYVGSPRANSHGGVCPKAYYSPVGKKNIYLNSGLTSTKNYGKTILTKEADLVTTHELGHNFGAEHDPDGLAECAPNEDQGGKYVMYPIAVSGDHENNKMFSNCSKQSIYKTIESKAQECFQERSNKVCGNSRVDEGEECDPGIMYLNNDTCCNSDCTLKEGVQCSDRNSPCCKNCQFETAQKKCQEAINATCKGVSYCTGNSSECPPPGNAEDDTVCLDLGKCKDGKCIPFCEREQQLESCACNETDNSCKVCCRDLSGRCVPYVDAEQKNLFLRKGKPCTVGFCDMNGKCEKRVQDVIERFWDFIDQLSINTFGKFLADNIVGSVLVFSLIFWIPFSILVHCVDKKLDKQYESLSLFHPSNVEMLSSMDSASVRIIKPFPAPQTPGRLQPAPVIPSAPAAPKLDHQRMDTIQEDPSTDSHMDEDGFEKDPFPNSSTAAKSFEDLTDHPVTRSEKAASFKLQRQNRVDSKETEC
ADAM10 confirm – human ADAM10 inhibitors, confirmation, biochemical, QFRET, triplicate | shares compounds with ADAM10 inh | ADAM10 QFRET peptide cleavage, EDANS fluorescence | inhibition, % at 6.95 µM | 2,100 compounds, 1% hits | AID 743208, 2013;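 active = inhibition above about 20% chosen separately for each screening run, limit read from the data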
ADAM17 ctr – ADAM17 inhibitors, counter-screen for ADAM10 exosite inhibitor project, biochemical, QFRET, high throughput | ADAM17 QFRET peptide cleavage, EDANS fluorescence | 2,100 compounds, 0.5% hits | shares compounds with ADAM10 inh | AID 743214, 2013 | inhibition, % at 6.95 µM;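 active = mean triplicate inhibition above the solvent-only control wells' mean plus 3 SD, cut at about 12% in these data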
Hits are given with their value; . = inactive; / = no result shown; ! = a repeat was not active. In the library only some 2.3% were active in any assay of this set; here they are far more common.

SMILES | ADAM10 inh | PLCg1 inh | PLC-beta3 inh | TbMetRS inhib | ADAM17 inh | ADAM10 confirm | ADAM17 ctr
O=C1C(=O)N(C2CCCC2)C(=O)N1Cc1c(F)cccc1Cl | 21 | . | . | . | . | . | .
Cc1cccc(NC2=NCC(=O)N2Cc2cccs2)c1 | . | . | . | . | . | / | /
CCCSC1=C(C#N)C(c2cccs2)C(C(=O)Nc2ccccc2)=C(C)N1 (configuration not stated) | 27.5 | . | . | . | . | 21.7 | .
O=C(CC1Sc2ccccc2NC1=O)NNc1ccc(F)cc1 (configuration not stated) | . | . | . | . | . | / | /
S=C(Nc1ccc(Oc2ccccc2)cc1)N1CCN(c2ccccn2)CC1 | 22 | . | . | . | . | . | .
CC(C)(C)CC(C)(C)NC(=O)CSCC(=O)Nc1ccc2ccccc2c1 | 24.8 | . | . | . | . | . | .
CCc1c(-c2ccccc2)ncn1Cc1cccc(-c2ccccc2)c1 | 24.9 | . | . | . | 16.6 | . | .
COC(=O)c1cc(NC(=O)Nc2cccc(Cl)c2)ccc1Cl | 20.2 | . | . | . | . | . | .
COc1ccccc1C1=NC(c2ccc(C)cc2)N=C1C (configuration not stated) | 95 | . | . | . | . | . | .
COC(=O)c1ccc(OC(C)C(=O)c2ccc(C)cc2)cc1 (configuration not stated) | . | . | . | . | . | / | /
O=C(Nc1ccc2c(c1)OCCO2)c1cccc(Cl)c1 | . | . | . | . | . | / | /
CCOc1ccc(CCNC(=O)CN2C(=O)NC3(CCCCC3)C2=O)cc1OCC | . | . | . | . | . | / | /
Cc1ccc2ncnc(NCCCN3CCOCC3)c2c1 | . | . | . | . | . | / | /
Cc1nc(-c2cccc(NS(=O)(=O)c3ccc4ccccc4c3)c2)cs1 | 26 | . | . | . | . | . | .
Cc1ccc(NC(=O)CSc2nc(=O)n(Cc3ccncc3)c3c2CCC3)c(C)c1 | . | . | . | . | . | / | /
COc1ccc(-c2c(S(=O)(=O)c3ccccc3)cnn2-c2ccccc2)cc1 | . | . | . | . | . | / | /
CC(C)[C@H](NC(=O)C1CC1)C(=O)N1CCC[C@H]1C(=O)NCc1ccccc1 | . | . | . | / | . | / | /
CCOC(=O)c1c(N)sc2c(OCC)c(Br)ccc12 | 23 | . | . | . | . | . | .
O=C(NCc1ccccc1)C1=C[C@@H](c2ccc(C(F)(F)F)cc2)C[C@@H](OCCCCO)O1 | . | . | . | . | . | / | /
CSCC[C@H](NC(=O)Nc1ccc(S(N)(=O)=O)cc1)C(=O)O | . | . | . | . | . | / | /
FC(F)(F)c1ccc(-c2nc(=S)[nH][nH]2)cc1 | 25.4 | . | . | . | . | . | .
CC(=O)Oc1cccc(Nc2ncnc3ccccc23)c1 | 83 | . | . | . | . | . | .
COc1cc(/C=C2\SC(=S)N(CCC(=O)Nc3cccc(O)c3)C2=O)cc(OC)c1OC | 21 | . | . | . | . | . | .
FC(F)C(F)(F)C(F)(F)C(F)(F)c1cc(-c2ccccc2)n[nH]1 | 23 | . | . | . | . | . | .
CCOC1=C2[C@@H](CN(S(=O)(=O)c3ccc(C)cc3)[C@H]2c2cccc3ccccc23)[C@H]2C(=O)N(c3ccccc3)C(=O)[C@H]2C1 | 21 | . | . | . | . | . | .
SMILES | ADAM10 inh | PLCg1 inh | PLC-beta3 inh | TbMetRS inhib | ADAM17 inh | ADAM10 confirm | ADAM17 ctr
Cc1ccc(S(=O)(=O)NC[C@@H]2C[C@H](c3ccccc3)ON2S(=O)(=O)c2ccc(C)cc2)cc1 | . | . | . | / | . | / | /
O=C(c1ccc(F)cc1)c1cn[nH]c1-c1ccccc1O | . | . | . | . | . | / | /
CCN(c1ccc(NC(=O)COC(=O)CCc2cc(OC)c(OC)c(OC)c2)cc1)C(C)C | 21.2 | . | . | . | . | . | .
COc1cc(CN2CCCC(C(=O)Nc3cccc(-n4cccn4)c3)C2)ccc1F (configuration not stated) | . | . | . | . | . | / | /
COc1ccc(-c2n[nH]c(C(F)(F)F)c2-c2cc3ccccc3o2)c(O)c1 | 21.6 | . | . | . | . | 20.8 | .
CC1CCN(CCCOc2ccc(Br)cc2Cl)CC1 | . | . | . | . | . | / | /
Nc1c(-c2ccccc2)c(CSc2nc3ccccc3[nH]2)nn1-c1ccc(Cl)cc1 | 28.5 | 12.4 | . | . | . | . | .
Cc1cc(Br)c(OCc2ccc(C(=O)N/N=C3\CC4CC=CC34)cc2)c(Br)c1 (configuration not stated) | . | . | . | . | . | / | /
O=[N+]([O-])c1cc(S(=O)(=O)Nc2cccc(C(F)(F)F)c2)ccc1-n1nnc2ccccc21 | 23 | . | . | . | . | . | .
O=C(NCC1(c2ccccc2)CCOCC1)c1cccs1 | . | . | . | . | . | / | /
O=C(Nc1cccc(F)c1)Nc1cccc(Cl)c1 | 23.3 | . | . | . | . | . | .
CC(C)(C)S(=O)N1Cc2cc(C(=O)Nc3ccc(-c4ccccc4)cc3)nc(-c3cccc(-c4cc5ccccc5o4)c3)c2[C@@H]1CCO (some centres not stated) | . | . | . | . | . | / | /
O=C(CCn1cccn1)Nc1ccc2c(c1)OCCO2 | . | . | . | . | . | / | /
Cc1ccccc1CN(c1ccc(C(=O)Nc2ccccc2C(=O)NCc2ccco2)cc1)S(C)(=O)=O | 25.9 | . | . | . | . | 19.9 | .
CCOn1c(-n2nc(C)cc2C)nc2ccccc2c1=O | . | . | . | . | . | / | /
COc1ccccc1NC(=O)c1ccccc1NC(=O)c1cccs1 | 21 | . | . | . | . | . | .
